Laboratory results published in ChEMBL document CHEMBL4706680, “Small-Molecule HSP27 Inhibitor Abolishes Androgen Receptors in Glioblastoma” (J Med Chem, 2021).
pIC50: −log10 of the molar value. Active and inactive are the calls of the source.

What was measured:
U-87 MG [1] = assay: Antitumor activity against human U87 cells xenografted in NCR nude mouse assessed as reduction in tumor size at 20 mg/kg, ip administered thrice weekly for 14 days by vernier caliper method; type: functional, organism-based; settings: U-87MG ATCC, time 14.0 day
Outline: (§1)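 Male NCRNU nude mice, 5–6 weeks, 5 × 10^6 U87 cells in PBS injected subcutaneously into left and right flank (n = 4 mice, 8 tumors per group). Dosing began near 50 mm3: 20 mg/kg in PBS IP or oral, three times weekly for 14 days, vehicle DMSO. Calipers three times weekly, V = 2/3·d1·d2²; tumors weighed after CO2 euthanasia.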

[2] = target: Heat shock protein beta-1 (Homo sapiens) (UniProt P04792); assay: Inhibition of HSP27 in human U87 cells assessed as induction of AR degradation at 25 to 100 nM by Western blot analysis; type: cell-based; settings: dose 25-100 nM
Outline: (§2)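 Cells were treated in six-well plates (with or without MG132 where stated), then lysed in RIPA with protease inhibitors. 50 μg protein was run on 10% SDS-PAGE and transferred to PVDF. Membranes were blocked in 5% milk/TBS-T, probed with AR or AR-V7 antibodies overnight at 4 °C, and detected by chemiluminescence. Densitometry was used; n = 3.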

U-87 MG [3] = assay: Antiproliferative activity against human U87 cells assessed as reduction in cell viability incubated for 48 hrs by MTT assay; type: functional, cell-based, U-87MG ATCC
Outline: (§3)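 MTT assay; 3000 cells/well in RPMI 1640 or DMEM with 10% FBS, seeded 24 h, then exposed 48 h to a range of concentrations in DMSO (final ≤0.1%); vehicle controls. MTT 1 mg/mL for 2 h at 37 °C, dye dissolved in DMSO, absorbance 570 nm; eight replicates; IC50 by nonlinear regression.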

U-87 MG [4] = assay: Antitumor activity against human U87 cells xenografted in nude mouse assessed as reduction in tumor weight at 20 mg/kg, ip administered thrice weekly for 14 days by vernier caliper method; type: functional, organism-based; settings: U-87MG ATCC, time 14.0 day; outline: as §1
[5] = target: Heat shock protein beta-1 (Homo sapiens) (UniProt P04792); assay: Inhibition of HSP27 (unknown origin) chaperone activity assessed as increase in DTT-induced insulin aggregation at 10 uM incubated for 5 mins in absence of alpha-crystallin followed by addition of DTT and measured for 2 hrs for every 3 mins by microplate reader analysis; settings: time 125.0 min
Outline: (§4)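 Insulin aggregation assay in PBS at 10 μM, 0.1% DMSO. Insulin stock 1 mg/mL with or without α-crystallin stock 5 mg/mL was preincubated 5 min at 37 °C. Aggregation was started with DTT (1 M stock). A400 was read every 3 min for 2 h; three independent experiments, each in triplicate.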

[6] = target: Heat shock protein beta-1 (Homo sapiens) (UniProt P04792); assay: Inhibition of HSP27 in human T98G cells assessed as induction of AR degradation at 25 to 100 nM by Western blot analysis; type: cell-based; settings: dose 25-100 nM; outline: as §2
U-87MG ATCC = assay: Downregulation of PSA mRNA expression in human U87 cells at 25 nM incubated for 12 hrs by qRT-PCR analysis; type: functional, cell-based
Outline: (§5)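 T98G and U87 cells, 2 × 10^5 per well, adhered overnight and were treated at 25 nM for 12 h. RNA was extracted with RiboZol and DNase I-treated. AR, PSA and NKX3.1 were measured by real-time PCR, normalized to 18S by 2−ΔΔCt, three replicates per cDNA.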

[7] = target: Heat shock protein beta-1 (Homo sapiens) (UniProt P04792); assay: Inhibition of HSP27 in human T98G cells assessed as downregulation of androgen receptor by Western blot analysis; type: cell-based; settings: dose 25-100 nM; outline: as §2
[8] = Toxicity in NCR nude mouse xenografted with human U87 cells assessed as change in body weight at 20 mg/kg, po administered thrice weekly for 14 days; type: organism-based; settings: in vivo, 336 h, time 14 day
Outline: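 Male NCRNU nude mice, 5–6 weeks old, were given 5 × 10^6 U87 cells in 100 μL sterile PBS, injected subcutaneously into the left and right flanks. Dosing was 20 mg/kg in PBS, three times weekly for 14 days, with a DMSO vehicle group. Body weight was recorded three times weekly. Results are mean ± SD, n = 4 mice per group.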

T98G [9] = assay: Downregulation of PSA mRNA expression in human T98G cells at 25 nM incubated for 12 hrs by qRT-PCR analysis; type: functional, cell-based; outline: as §5
T98G [10] = assay: Antiproliferative activity against human T98G cells overexpressing AR assessed as reduction in cell viability incubated for 48 hrs by MTT assay; type: functional, cell-based; outline: as §3
Bos taurus = species on record: Bos taurus; assay: Inhibition of bovine brain tubulin polymerization measured every 1 min for 45 mins in presence of GTP by microplate reader analysis; settings: dose 1-1000 nM
Outline: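 MAP-rich bovine brain tubulin, 2 mg/mL, in 80 mM PIPES pH 6.9, 2 mM MgCl2, 0.5 mM EGTA, 5% glycerol with a range of concentrations in DMSO at 37 °C. Polymerization was started with GTP (100 mM stock, 1 μL). A340 was read each minute for 45 min; three independent experiments, analysed at end reading.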

[11] = target: Heat shock protein beta-1 (Homo sapiens) (UniProt P04792); assay: Inhibition of HSP27 in human T98G cells assessed as reduction in AR expression level at 100 nM incubated for 12 hrs by immunofluorescence analysis; type: cell-based
Outline: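 T98G cells on coverslips, 24 h after seeding, were treated 12 h with 100 nM, DHT 10 nM, or both. Cells were fixed in 4% paraformaldehyde, permeabilized with 0.1% Triton X-100 and blocked with 1% BSA. They were stained 1 h each with AR and HSP27 primary and fluorescent secondary antibodies, with DAPI for nuclei.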

[12] = target: Heat shock protein beta-1 (Homo sapiens) (UniProt P04792); assay: Inhibition of HSP27 (unknown origin) chaperone activity assessed as increase in DTT-induced insulin aggregation at 10 uM incubated for 5 mins in presence of alpha-crystallin followed by addition of DTT and measured for 2 hrs for every 3 mins by microplate reader analysis; settings: time 125.0 min; outline: as §4
Mus musculus = assay: In vivo inhibition of HSP27 in human U87 cells xenografted in NCR nude mouse assessed as reduction in AR expression level in tumors at 20 mg/kg, ip administered thrice weekly for 14 days by Western blot analysis; type: functional, organism-based; settings: time 14.0 day
Outline: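 Tumors from U87 flank xenografts in male nude mice dosed at 20 mg/kg IP or orally three times weekly for 14 days. The two tumors of each mouse were pooled and homogenized in RIPA with protease inhibitors and PMSF. AR was then measured by western blot; n = 4.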

[13] = target: Heat shock protein beta-1 (Homo sapiens) (UniProt P04792); assay: Inhibition of HSP27 in human T98G cells assessed as reduction in wild type AR expression level at 50 to 100 nM in presence of MG132 by Western blot analysis; type: cell-based; settings: dose 50-100 nM; outline: as §2

Heat shock protein beta-1 (Homo sapiens), sequence (P04792 whole entry): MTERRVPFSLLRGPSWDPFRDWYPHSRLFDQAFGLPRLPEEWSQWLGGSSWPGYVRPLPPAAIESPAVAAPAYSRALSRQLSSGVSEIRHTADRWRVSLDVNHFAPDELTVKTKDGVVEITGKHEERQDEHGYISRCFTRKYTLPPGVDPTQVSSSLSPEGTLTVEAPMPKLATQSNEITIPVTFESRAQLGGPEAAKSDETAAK

COc1ccc(C(=O)Nc2ccc(NS(C)(=O)=O)c(OCc3cc(OC)ccc3OC)c2)cc1
8.70: pIC50 (T98G [10])
inactive: inhibition [5] | inhibition [13]
8.32: pIC50 (U-87 MG [3])
Non-Toxic: Activity [8]
active: Activity (U-87 MG [1]) | inhibition [2] | Activity (U-87 MG [4]) | inhibition [6] | inhibition (U-87MG ATCC) | inhibition [7] Dose-dependent effect | inhibition (T98G [9]) | inhibition (Bos taurus) Dose-dependent effect | inhibition [11] | inhibition [12] | inhibition (Mus musculus)
